Laboratory results reported in ChEMBL document CHEMBL1138326, “Structure-based design, synthesis, and biological evaluation of indomethacin derivatives as cyclooxygenase-2 inhibiting nitric oxide donors” (J Med Chem, 2007).
Active and inactive are the calls of the source. The calls are words filed in the database; no cut-off is given here.

Legend:
[1] = target: T1, Prostaglandin G/H synthase 2 (Homo sapiens) (UniProt P35354); assay: Inhibition of COX2 in human whole blood assessed as effect on LPS-induced thromboxane B2 production at 100 uM relative to control; values are per cent of control
T1 sequence (whole entry): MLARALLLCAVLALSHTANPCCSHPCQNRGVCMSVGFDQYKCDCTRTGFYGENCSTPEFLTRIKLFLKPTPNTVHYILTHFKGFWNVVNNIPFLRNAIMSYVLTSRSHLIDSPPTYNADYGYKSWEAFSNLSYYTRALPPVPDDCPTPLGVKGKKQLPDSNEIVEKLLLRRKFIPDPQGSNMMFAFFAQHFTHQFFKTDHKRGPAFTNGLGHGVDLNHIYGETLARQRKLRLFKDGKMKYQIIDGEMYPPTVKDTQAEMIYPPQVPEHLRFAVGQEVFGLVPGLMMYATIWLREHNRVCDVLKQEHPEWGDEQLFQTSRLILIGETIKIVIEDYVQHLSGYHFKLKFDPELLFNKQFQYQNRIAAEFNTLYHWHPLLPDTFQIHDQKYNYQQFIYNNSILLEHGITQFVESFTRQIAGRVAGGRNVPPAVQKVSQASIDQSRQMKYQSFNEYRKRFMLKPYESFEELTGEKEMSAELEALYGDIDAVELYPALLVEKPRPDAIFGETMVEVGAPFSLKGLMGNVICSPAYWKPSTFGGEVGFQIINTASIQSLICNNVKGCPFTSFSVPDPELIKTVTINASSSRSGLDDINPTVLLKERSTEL

[2] = target: T2, Prostaglandin G/H synthase 1 (Homo sapiens, UniProt P23219); assay: Inhibition of COX1 in human whole blood assessed as effect on A23187-induced thromboxane B2 production; assay type: tissue-based
T2 sequence (P23219 whole entry): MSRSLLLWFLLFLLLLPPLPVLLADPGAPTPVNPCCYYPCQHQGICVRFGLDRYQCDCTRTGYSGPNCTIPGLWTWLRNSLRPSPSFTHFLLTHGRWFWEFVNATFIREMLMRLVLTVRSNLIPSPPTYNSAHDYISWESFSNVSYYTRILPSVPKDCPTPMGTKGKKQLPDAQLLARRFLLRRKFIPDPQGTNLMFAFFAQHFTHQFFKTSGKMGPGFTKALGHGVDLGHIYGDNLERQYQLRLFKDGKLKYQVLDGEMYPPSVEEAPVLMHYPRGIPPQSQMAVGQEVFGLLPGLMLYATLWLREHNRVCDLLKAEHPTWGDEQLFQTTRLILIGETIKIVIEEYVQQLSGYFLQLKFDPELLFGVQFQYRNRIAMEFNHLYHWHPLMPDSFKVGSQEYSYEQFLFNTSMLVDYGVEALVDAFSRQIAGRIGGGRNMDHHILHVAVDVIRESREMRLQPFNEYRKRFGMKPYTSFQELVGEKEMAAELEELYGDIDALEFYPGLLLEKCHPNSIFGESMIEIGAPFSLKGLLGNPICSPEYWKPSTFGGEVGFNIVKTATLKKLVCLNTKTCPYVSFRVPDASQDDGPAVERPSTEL

[3] = target: T2, Prostaglandin G/H synthase 1; assay: Inhibition of COX1 in human whole blood assessed as effect on A23187-induced thromboxane B2 production at 1 uM relative to control; values are per cent of control
[4] = target: T1, Prostaglandin G/H synthase 2 (Homo sapiens); assay: Inhibition of COX2 in human whole blood assessed as effect on LPS-induced thromboxane B2 production at 30 uM relative to control; values are per cent of control
[5] = target: T2, Prostaglandin G/H synthase 1; assay: Inhibition of COX1 in human whole blood assessed as effect on A23187-induced thromboxane B2 production at 3 uM relative to control; values are per cent of control
[6] = target: T2, Prostaglandin G/H synthase 1; assay: Inhibition of COX1 in human whole blood assessed as effect on A23187-induced thromboxane B2 production at 30 uM relative to control; values are per cent of control
[7] = target: T2, Prostaglandin G/H synthase 1; assay: Inhibition of COX1 in human whole blood assessed as effect on A23187-induced thromboxane B2 production at 100 uM relative to control; values are per cent of control
[8] = target: T2, Prostaglandin G/H synthase 1; assay: Inhibition of COX1 in human whole blood assessed as effect on A23187-induced thromboxane B2 production at 10 uM relative to control; values are per cent of control
Rattus norvegicus [9] = assay: Gastric sparing effect in Sprague-Dawley rat assessed as reduction of aspirin-induced gastric damage at 45 umol/kg, po; assay type: ADME, organism-based, Stomach; design: scale not given: the % may be the effect or the level left; conditions: in vivo
Method in brief: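 Aspirin (25 mg/kg, in 1.0% methocel) gavaged at 1.0 mL/kg; test compound in 0.5% methocel gavaged 2 min later. Rats killed after 3 h and stomachs scored as summed hemorrhagic lesion lengths. Six groups, 3–11 rats each; ANOVA with Newman-Keuls test.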

Rattus norvegicus [10] = assay: Toxicity in Sprague-Dawley rat assessed as reduction of gastric lesion score at 45 umol/kg, po; assay type: organism-based, Stomach; design: scale not given: the % may be the effect or the level left; conditions: in vivo
Method in brief: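 Rats fasted 18 h; compound homogenized in 0.5% methocel and gavaged at 1 mL/kg. Killed 3 h after dosing. Stomach opened along the greater curvature and photographed. Hemorrhagic lesion lengths scored blind and summed as the total lesion score. Means ± SEM, 4–12 animals; ANOVA with Dunnett's test.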

Rattus norvegicus [11] = assay: Antiinflammatory activity against intrapouch dosed Sprague-Dawley rat carrageenan air-pouch model assessed as reduction of prostaglandin E2 at 45 umol/kg; assay type: functional; design: scale not given: the % may be the effect or the level left
Method in brief: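 Air pouch made with 20 mL sterile air sc on day -6 and 10 mL more on day -3; rats fasted 18 h. Compound in 0.5% methocel injected into the pouch 1 h before carrageenan (1 mL of 1.0% in saline). After 4 h, exudate recovered with PBS/heparin and assayed for PGE2 by enzyme immunoassay.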

Rattus norvegicus [12] = assay: Increase in nitrite plus nitrate levels in Sprague-Dawley rat at 45 umol/kg, po; assay type: functional, organism-based
Method in brief: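 Plasma taken by cardiac puncture 4 h after oral dosing (0.5% methylcellulose vehicle), at the end of the air-pouch experiment. Total NOx (nitrite plus nitrate) measured with a fluorometric kit. Means ± SEM, n = 3; ANOVA with Dunnett's test vs vehicle.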

Homo sapiens = species: Homo sapiens; assay: Selectivity for human COX2 over human COX1
Rattus norvegicus [13] = assay: Antiinflammatory activity against Sprague-Dawley rat carrageenan air-pouch model assessed as reduction of prostaglandin E2 at 45 umol/kg, po; assay type: functional; design: scale not given: the % may be the effect or the level left
Method in brief: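 Air pouches raised by sc injection of 20 mL sterile air (day -6) plus 10 mL on day -3; rats fasted 18 h. Compound suspended in 0.5% methocel given orally 1 h before intrapouch carrageenan (1 mL of 1.0% in saline). Exudate collected 4 h later after PBS/heparin lavage; PGE2 by enzyme immunoassay. Means ± SEM, n = 6–22; ANOVA with Dunnett's test vs vehicle.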

| SMILES | residual activity [1] [%] | IC50 [2] [µM] | residual activity [3] [%] | residual activity [4] [%] | residual activity [5] [%] | residual activity [6] [%] | residual activity [7] [%] | residual activity [8] [%] | Activity (Rattus norvegicus [9]) [%] | Activity (Rattus norvegicus [10]) [%] | Activity (Rattus norvegicus [11]) [%] | Activity (Rattus norvegicus [12]) | Ratio IC50 (Homo sapiens) | Activity (Rattus norvegicus [13]) [%] |
| --- | --- | --- | --- | --- | --- | --- | --- | --- | --- | --- | --- | --- | --- | --- |
| COc1cc2c(CC(=O)NCCCO[N+](=O)[O-])c(C)n(C(=O)c3ccc(Cl)cc3)c2cc1Cl | 0 | 15.9 | 98 | 3 | 72 | 41 | 13 | 70 |  |  |  |  |  |  |
| COc1ccc2c(c1)c(CC(=O)NCCCO[N+](=O)[O-])c(C)n2C(=O)c1ccc(Cl)cc1 |  | 6 | 77 | 1 | 65 | 7 | 0 | 31 | 85 | 98 | 99 | Active | 5 | 71 |
| COc1ccc2c(c1)c(CC(=O)NCCCO)c(C)n2C(=O)c1ccc(Cl)cc1 |  | 3.3 | 91 | 0 | 46 | 11 | 6 | 37 |  | 98 | 97 |  |  | 85 |
